This is an account of results in ChEMBL document CHEMBL5108071, “Potent and Specific Activators for Mitochondrial Sirtuins Sirt3 and Sirt5” (J Med Chem, 2022).

The target of experiment [1] is T1, NAD-dependent protein deacylase sirtuin-5, mitochondrial (Homo sapiens, UniProt Q9NXA8). The experiment in a line: Binding affinity to N-terminal his-tagged human SIRT5 (34 to 302 residues) expressed in Escherichia coli assessed as dissociation constant using NAD+ as substrate. The essentials: (§1)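 MST binding: Sirt5 labelled 2 h at room temperature in the dark with twofold molar excess FITC in PBS pH 7.4, free dye removed; 10 nM labelled protein incubated with ligand plus saturating 0.5 mM peptide or 5 mM NAD+ in PBS, 10% DMSO, 30 min on ice; read at 25 °C.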

In experiment [2] the target is T1, NAD-dependent protein deacylase sirtuin-5, mitochondrial. The experiment in a line: Binding affinity to N-terminal his-tagged human SIRT5 (34 to 302 residues) expressed in Escherichia coli assessed as dissociation constant using CPS1-succK537 peptide as substrate. The essentials: as §1

T1 sequence (Q9NXA8 whole entry, the tested form may be a part): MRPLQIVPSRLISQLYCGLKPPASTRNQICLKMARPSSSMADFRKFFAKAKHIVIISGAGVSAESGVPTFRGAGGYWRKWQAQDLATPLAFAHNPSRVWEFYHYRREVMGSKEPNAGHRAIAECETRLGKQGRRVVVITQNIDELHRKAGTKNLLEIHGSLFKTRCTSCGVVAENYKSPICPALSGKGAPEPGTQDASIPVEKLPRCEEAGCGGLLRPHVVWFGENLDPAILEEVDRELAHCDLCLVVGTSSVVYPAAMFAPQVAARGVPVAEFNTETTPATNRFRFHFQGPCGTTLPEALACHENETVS

What is called Kd is the concentration at which binding is half-saturated. In the case of `CCOC(=O)C1=CN(C(=O)c2ccccc2)C=C(C(=O)OCC)C1c1ccsc1`, the values for the Kd in experiment [1] and in experiment [2] were 28 µM and 24 µM, respectively.
